Compound activity (PubChem BioAssay)
TRPC4 block = TRPC4 (mouse) channel inhibition; Q9QUQ5; HEK293 TRPC4beta/mu-opioid, DAMGO-evoked Fluo4 calcium flux; active compounds read low; B-score at 10 µM; 300,000 tested, 0.39% active; AID 2247;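 active = B-score over 3 SD under the library average, no early fluorescence shift, positive overall ratio signal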
Target sequence (Q9QUQ5 whole entry, looked up): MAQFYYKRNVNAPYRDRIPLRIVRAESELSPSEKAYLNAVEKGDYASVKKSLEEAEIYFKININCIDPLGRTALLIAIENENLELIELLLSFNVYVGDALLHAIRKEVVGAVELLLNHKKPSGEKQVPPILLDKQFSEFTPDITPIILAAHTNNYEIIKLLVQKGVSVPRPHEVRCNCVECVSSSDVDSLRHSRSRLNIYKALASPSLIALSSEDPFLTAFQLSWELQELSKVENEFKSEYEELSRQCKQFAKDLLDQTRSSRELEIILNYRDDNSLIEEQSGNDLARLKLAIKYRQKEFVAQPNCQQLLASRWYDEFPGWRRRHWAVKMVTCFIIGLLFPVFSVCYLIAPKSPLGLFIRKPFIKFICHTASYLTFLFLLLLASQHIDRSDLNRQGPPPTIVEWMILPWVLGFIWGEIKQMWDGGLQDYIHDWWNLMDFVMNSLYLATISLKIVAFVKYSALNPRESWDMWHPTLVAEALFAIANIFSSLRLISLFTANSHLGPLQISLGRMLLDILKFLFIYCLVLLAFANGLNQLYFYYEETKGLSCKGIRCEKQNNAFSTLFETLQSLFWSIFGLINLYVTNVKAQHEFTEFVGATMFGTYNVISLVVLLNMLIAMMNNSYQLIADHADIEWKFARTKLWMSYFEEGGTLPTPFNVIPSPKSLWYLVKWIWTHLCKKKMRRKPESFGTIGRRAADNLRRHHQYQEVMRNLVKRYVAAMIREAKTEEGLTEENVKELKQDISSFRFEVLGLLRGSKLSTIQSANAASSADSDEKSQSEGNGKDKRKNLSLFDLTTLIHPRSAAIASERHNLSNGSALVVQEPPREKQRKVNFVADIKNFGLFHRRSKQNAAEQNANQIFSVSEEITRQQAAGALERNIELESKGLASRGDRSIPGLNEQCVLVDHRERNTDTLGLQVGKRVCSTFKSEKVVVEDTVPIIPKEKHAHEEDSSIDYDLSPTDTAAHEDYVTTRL
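Test system – stable TRPC4beta/mu-opioid receptor HEK293 cells · Probe or stimulus – DAMGO, a submaximal dose followed by a maximal one · Dosing – one concentration per compound · Signal – Fluo4 calcium fluorescence by kinetic imaging, 5 s 1 Hz baseline · Evaluation – per-well B score of integrated baseline-normalized Fluo4 ratio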
TRPC6 activator = mouse TRPC6 channel activation; AID 2550; 310,000 tested, 0.13% active; B-score at 10 µM; HEK293-TRPC6 membrane potential dye fluorescence; active compounds read high;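 active = B-score of the integrated fluorescence ratio above library mean plus 3 SD, and starting fluorescence ratio within library mean plus 5 SD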;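 note: higher score means more depolarization so channel activation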
TRPC4 potent = TRPC4 (mouse) allosteric potentiation; B-score at 10 µM; 310,000 tested, 0.42% active; HEK293 TRPC4beta/mu-opioid, DAMGO EC20, Fluo-4 Ca2+ flux; active compounds read high; Q9QUQ5;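 active = B-score of calcium response area above 5 SD of library B-scores, with initial fluorescence ratio within 5 SD of library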
Pemphigus Ab inh = inhibitors of pemphigus antibody binding to human desmoglein-3 | P32926 | 310,000 tested, 0.48% active | DSG3-coupled beads, scFv-anti-DSG3-GFP binding, flow cytometry; active compounds read low | binding (percent of control), % at 10 µM;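 active = binding more than 3 SD below its plate's average and above zero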;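 note: hits lower antibody fragment binding to DSG3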
TRPC6 inh = mouse TRPC6 channel inhibition; Q61143; HEK293-TRPC6, membrane potential dye, ACh-evoked depolarization; active compounds read low; B-score at 10 µM; 310,000 tested, 1.1% active; AID 2553;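 active = B-score under library mean minus 3 SD, initial fluorescence not abnormally high, positive integrated signal ratio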;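 note: B-score derived from integrated fluorescence ratio over the kinetic read; more negative B-score means stronger inhibition of depolarization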
TRPC4 agonist = TRPC4 (mouse) channel activation; Q9QUQ5; B-score at 10 µM; 310,000 tested, 0.49% active; HEK293 TRPC4beta/mu-opioid, Fluo4 calcium fluorescence; active compounds read high;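 active = B-score above 5 SD of library B-scores, and initial fluorescence ratio not above library mean plus 5 SD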;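 note: positive B-score marks a calcium rise read as TRPC4 activation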
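Material: TRPC4beta and mu-opioid receptor HEK293 stable cells | Incubation: 45 min room-temperature Fluo4 loading, 110 s read | Detection: Kinetic Fluo4 calcium fluorescence | Measure: Integrated baseline-normalised fluorescence ratio, converted to per-well B score | Benchmarks: Low control buffer alone, high control maximal DAMGO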
TRPC4 spec 2 = second selectivity test of TRPC6 inhibitors: effect on mouse TRPC4. 920 tested, 42% active. inhibition, % at 10 µM. HEK293 TRPC4/MOR, membrane potential dye fluorescence; channel activated by saturating DAMGO dose. AID 2776. shares compounds with TRPC6 inh;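 active = compounds whose fluorescence signal differed from control wells by over 3 SD, either direction, in both duplicate plates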
TRPC4 spec = selectivity of TRPC6 inhibitors: effect on mouse TRPC4 | shares compounds with TRPC6 inh | HEK293 TRPC4/mu-opioid, membrane potential fluorescence | activity change, negative = inhibition, % at 10 µM | 920 tested, 61% active | AID 2777;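 active = rise or fall in signal beyond 3 SD of buffer-only wells in both replicate plates, either sign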;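 note: integrated kinetic ratio of fluorescence range over baseline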
HEK293 MPD ctr 2-1 = second check of TRPC6 inhibitor effects in parental HEK293 cells | AID 2779 | signal change vs control, % at 10 µM | shares compounds with TRPC6 inh | parental HEK293 membrane potential dye fluorescence; maximal acetylcholine challenge after compound addition | 920 tested, 31% active;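 active = membrane potential signal moving either way by over 3 SD of the maximum-effect control, in both duplicate plates, meaning non-specific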
HEK293 MPD ctr-1 = counter-screen for TRPC6 inhibitors: effect in parental HEK293 cells; shares compounds with TRPC6 inh; membrane potential signal change, % at 10 µM; parental HEK293 membrane potential dye fluorescence; AID 2780; 920 tested, 60% active;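 active = membrane potential signal shifting up or down by more than 3 SD of buffer-only wells, on both duplicate plates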
HEK293 MPD ctr-2 = counter-screen for TRPC6 modulators: effect in parental HEK293 cells; 2,400 tested, 51% active; shares compounds with TRPC6 inh; membrane potential signal change, % at 10 µM; membrane potential dye fluorescence;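 active = membrane potential signal moves up or down beyond 5 SD from buffer-only wells, on both duplicate plates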
HEK293 MPD ctr 2-2 = second check of TRPC6 modulator effects in parental HEK293 cells | AID 488926 | inhibition, % at 10 µM | shares compounds with TRPC6 inh | membrane potential dye fluorescence; after compound, maximal acetylcholine stimulation | 2,400 tested, 14% active;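 active = membrane potential signal drops by more than 5 SD from the mean control signal, in both duplicate plates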
TRPC4 ctr mod = tests whether TRPC6 modulators also affect mouse TRPC4. shares compounds with TRPC6 inh. percent change from control (negative = decrease, positive = increase), % at 10 µM. 2,400 tested, 69% active. HEK293 TRPC4/mu-opioid, membrane potential fluorescence;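 active = membrane potential signal moved up or down beyond 5 SD of buffer control wells, in both duplicate plates, actives on both sides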
TRPC4/MOR inh 2 = second selectivity test of TRPC6 modulators against mouse TRPC4; AID 488928; HEK293 TRPC4/mu-opioid, membrane potential dye fluorescence; stimulated with maximal-effect DAMGO; inhibition, % at 10 µM; shares compounds with TRPC6 inh; 2,400 tested, 55% active;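 active = drop in membrane potential signal beyond 5 SD of the control wells in both duplicate plates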;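 note: TRPC4 counter screen for TRPC6 hits run under conditions tuned for TRPC6 not TRPC4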
TRPC6 inh conf = mouse TRPC6 inhibitor confirmation; shares compounds with TRPC6 inh; HEK293-TRPC6, membrane potential dye, ACh-evoked depolarization; inhibition, % at 10 µM; 3,300 tested, 43% active; AID 488960;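 active = fluorescence ratio falls more than 5 SD below the full-stimulation control mean, in both duplicate runs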;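 note: integrated fluorescence ratio of peak minus minimum over baseline after agonist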
TRPC6 act conf = confirmation of mouse TRPC6 activators | HEK293-TRPC6 membrane potential dye fluorescence, FDSS | AID 488961 | activation, % at 10 µM | 2,800 tested, 11% active | shares compounds with TRPC6 inh;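 active = ratio signal rise beyond 5 SD above unstimulated control wells' mean, seen in both duplicate runs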
A number is an active result; . = inactive; / = not tested or not shown. Compounds with a hit are over-represented: about 2.5% of the library has one in this group of screens.

SMILES | TRPC4 block | TRPC6 activator | TRPC4 potent | Pemphigus Ab inh | TRPC6 inh | TRPC4 agonist | HEK293 MPD ctr-2 | HEK293 MPD ctr 2-2 | TRPC4 ctr mod | TRPC4/MOR inh 2 | TRPC6 inh conf | TRPC6 act conf | others
Cn1cc(S(=O)(=O)NCc2ccc3c(c2)OCO3)c(C(F)(F)F)n1 | . | . | . | . | . | . | / | / | / | / | / | /
COc1ccc2c(c1)CCCN2C(N)=Nc1ccc(Cl)cc1 | . | . | . | . | -6.46 | . | 114.0% | . | 16.0% | 69.0% | . | /
Cc1ccc2c(c1)C1(OCCCO1)C(=O)N2 | . | . | . | . | . | . | / | / | / | / | / | /
Oc1ccc(Nc2nc(NCC3CCCO3)c3ccccc3n2)cc1 (configuration not stated) | . | . | . | / | -6.5 | . | . | . | -12% | 56% | 38% | .
Oc1ccccc1Nc1nc(NCc2ccco2)c2ccccc2n1 | -6 | . | . | . | -8.5 | . | / | / | / | / | . | . | TRPC4 spec 2=74%;TRPC4 spec=.;HEK293 MPD ctr 2-1=.;HEK293 MPD ctr-1=.
COc1ccc(N2CCN(C(=O)COC(=O)/C=C/c3ccc(C(F)(F)F)cc3)CC2)cc1 | . | . | . | . | . | . | / | / | / | / | / | /
CCCCCCN1C=CC(=C2C(=O)c3ccccc3C2=O)C=C1 | . | . | . | . | . | . | / | / | / | / | / | /
Cc1ccc(-c2cc(C(=O)NCCCN3CCOCC3)c3ccccc3n2)cc1C | . | . | . | / | . | . | / | / | / | / | / | /
Cc1cc(-n2cccn2)ccc1CN1CCN(C2CCCC2)C(CCO)C1 (configuration not stated) | . | . | . | . | -9.7 | . | / | / | / | / | 63% | / | TRPC4 spec 2=.;TRPC4 spec=8.4%;HEK293 MPD ctr 2-1=20%;HEK293 MPD ctr-1=9.2%
O=[N+]([O-])c1ccc(N2CCc3ccccc3C2)cc1 | . | . | . | . | -5.3 | . | . | . | . | . | . | .
COc1ccc(N(Cc2ccccc2)S(=O)(=O)c2cc(C(=O)O)ccc2Cl)cc1 | . | 25 | . | . | . | . | 190% | . | 42% | . | . | 148%
CCOc1ccc(Nc2cc(C)nc3c(C)cccc23)cc1 | . | . | . | . | -5.5 | . | -86% | . | -22% | 52% | 43% | .
CCn1cc(Cl)c(C(=O)Nc2nc3ccccc3n2CCN2CCCCC2)n1 | . | . | . | . | -8.65 | . | -270.5% | 73.5% | -41.5% | 65.5% | 60.5% | .
COC(=O)C1CN(C(=O)COc2cccc(C)c2C)c2ccccc2O1 (configuration not stated) | . | . | . | . | -6 | . | 98% | . | 14% | . | . | .
CN1CCc2c(sc3c2c(=O)n(-c2ccc(Cl)cc2)c2nncn32)C1 | . | . | . | . | -5.1 | . | -106% | . | -21% | . | . | .
COc1ccc(C(=O)NNC2=Nc3cccc4cccc2c34)cc1 | . | . | . | . | . | . | / | / | / | / | / | /
COc1ccc(N2CCc3c(C)nc4c(OC)cccc4c32)cc1 | . | . | . | . | -8 | . | / | / | / | / | 58% | . | TRPC4 spec 2=52%;TRPC4 spec=-24%;HEK293 MPD ctr 2-1=.;HEK293 MPD ctr-1=-320%
Cc1cc(-n2cccn2)ccc1CN1CCN(CC(C)C)C(CCO)C1 (configuration not stated) | . | . | . | . | -8.3 | . | / | / | / | / | 58% | . | TRPC4 spec 2=.;TRPC4 spec=4.3%;HEK293 MPD ctr 2-1=26%;HEK293 MPD ctr-1=5.6%
COc1ccc2cc3c(N)nn(C(=O)c4cccc(F)c4)c3nc2c1 | . | . | . | . | . | . | / | / | / | / | / | /
O=C(CCc1cccc(Cl)c1)N1CCCC(Nc2ccccc2)C1 (configuration not stated) | . | . | . | . | -8.6 | . | / | / | / | / | 55% | . | TRPC4 spec 2=.;TRPC4 spec=.;HEK293 MPD ctr 2-1=.;HEK293 MPD ctr-1=.
CCN1CCc2c(OCC(=O)Nc3ccc4c(c3)OCCO4)cccc2C1=O | . | . | . | / | . | . | / | / | / | / | / | /
COc1cc(/C=C2\SC(=S)N(NS(=O)(=O)c3ccc(C)cc3)C2=O)ccc1O | . | 23 | . | . | . | . | 614% | . | 90% | 29% | . | 110%
CCOC(=O)N/N=C/c1cn(CCCOc2ccccc2)c2ccccc12 | . | . | . | . | . | . | / | / | / | / | / | /
CN(CCOC(=O)C1c2ccccc2Oc2ccccc21)C(C)(C)C | . | . | . | / | -10 | . | / | / | / | / | 68% | / | TRPC4 spec 2=.;TRPC4 spec=15%;HEK293 MPD ctr 2-1=24%;HEK293 MPD ctr-1=11%
O=C(CCc1nnc(CCCc2ccccc2)o1)NCCCC1CCCC1 | . | . | . | . | . | . | / | / | / | / | / | /
SMILES | TRPC4 block | TRPC6 activator | TRPC4 potent | Pemphigus Ab inh | TRPC6 inh | TRPC4 agonist | HEK293 MPD ctr-2 | HEK293 MPD ctr 2-2 | TRPC4 ctr mod | TRPC4/MOR inh 2 | TRPC6 inh conf | TRPC6 act conf | others
CCOC(=O)CSc1nc2sc3c(c2c(=O)n1C1CCCCC1)CCN(C)C3 | . | . | . | . | -5.59 | . | . | . | 8.0% | 45.5% | . | .
CC(=O)Nc1ccc(C(=O)Nc2cccc(S(=O)(=O)N(C)c3ccccc3)c2)cc1 | / | / | / | . | / | / | / | / | / | / | / | /
COc1ccc(-c2nc(-c3cccs3)c(-c3cccs3)[nH]2)cc1OC | . | . | . | . | -5.5 | . | . | . | . | . | . | .
COc1ccc(C(C(=O)NCc2ccccc2)N(C(=O)c2snc(C(N)=O)c2N)c2ccccc2OC)cc1 (configuration not stated) | . | . | . | . | . | . | / | / | / | / | / | /
O=C(CC(c1ccccc1O)N1CCCCC1)N1CCCCC1 (configuration not stated) | . | . | . | / | -9.7 | . | / | / | / | / | 63% | / | TRPC4 spec 2=.;TRPC4 spec=3.6%;HEK293 MPD ctr 2-1=.;HEK293 MPD ctr-1=4.8%
CC1CCCN(C(=O)c2ccc(-c3ccccc3Cl)o2)C1 (configuration not stated) | . | . | . | . | -5.1 | . | . | . | 15% | . | . | /
CSc1nc(SCCN(C)C)c2c3c(sc2n1)COC(C)(C)C3 | . | . | . | . | . | . | / | / | / | / | / | /
